According to ChEMBL document CHEMBL4177755, “Combating Drug-Resistant Fungi with Novel Imperfectly Amphipathic Palindromic Peptides” (J Med Chem, 2018):
≈ marks a conversion by molar mass, not a printed value.

Tests used:
Assay type in all cases: functional
Candida albicans [1] = experiment: Fungicidal activity against Candida albicans isolated from alveolar fluid after 96 hrs; conditions: read-out: MFC99.9
Procedure, shortened: (§1)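 After the 48 h, 28 °C broth microdilution in MOPS-buffered RPMI 1640 (inoculum (0.5−1) × 10^3 CFU/mL), 50 μL from each well was plated on YM agar for a further 48 h at 28 °C. MFC is the lowest concentration killing at least 99.9% of cells. Triplicate, three biological replicates.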

Candida albicans [2] = experiment: Fungicidal activity against Candida albicans SP3931 after 96 hrs; conditions: SP3931, 96 h, read-out: MFC99.9; procedure, shortened: as §1
Candida albicans [3] = experiment: Antifungal activity against Candida albicans cgmcc 2.2086 in presence of 50% human heat-inactivated serum by broth dilution method
Candida albicans [4] = experiment: Antifungal activity against Candida albicans cgmcc 2.2086 in presence of MgCl2 by broth dilution method
Candida parapsilosis [5] = experiment: Fungicidal activity against Candida parapsilosis cgmcc 2.3989 after 96 hrs; conditions: Lodderomyces parapsilosis, cgmcc 2.3989, 96 h; read-out: MFC99.9
Procedure, shortened: (§2)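 Wells from the 48 h, 28 °C RPMI 1640/MOPS microdilution plates were plated on YM agar and incubated a further 48 h at 28 °C. MFC is the lowest concentration killing at least 99.9% of cells. Run in triplicate with three biological replicates.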

Candida albicans [6] = experiment: Antifungal activity against Candida albicans SP3902 after 48 hrs by broth microdilution method; conditions: SP3902, 48 h
Procedure, shortened: (§3)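 Modified CLSI M27-A2 broth microdilution. Yeast at (0.5−1) × 10^3 CFU/mL in MOPS-buffered RPMI 1640 was mixed 1:1 with peptide serially diluted in 0.2% BSA and incubated 48 h at 28 °C. Absorbance was read at 492 nm; MIC is the lowest concentration inhibiting 95% of growth. Triplicate, three biological replicates.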

Candida albicans [7] = experiment: Fungicidal activity against fluconazole-resistant Candida albicans 17546 after 96 hrs; conditions: Candida albicans, 17546, 96 h; read-out: MFC99.9; procedure, shortened: as §1
Candida albicans [8] = experiment: Fungicidal activity against Candida albicans SP3903 after 96 hrs; conditions: SP3903, 96 h, read-out: MFC99.9; procedure, shortened: as §1
Candida albicans [9] = experiment: Antifungal activity against Candida albicans SP3931 after 48 hrs by broth microdilution method; conditions: SP3931, 48 h; procedure, shortened: as §3
Candida albicans [10] = experiment: Antifungal activity against Candida albicans cgmcc 2.2086 in presence of NaCl by broth dilution method
Candida albicans [11] = experiment: Antifungal activity against Candida albicans cgmcc 2.2086 in presence of CaCl2 by broth dilution method
Candida albicans [12] = experiment: Fungicidal activity against Candida albicans 58288 after 96 hrs; conditions: Candida albicans, 58288, 96 h; read-out: MFC99.9; procedure, shortened: as §1
Candida parapsilosis [13] = experiment: Antifungal activity against Candida parapsilosis cgmcc 2.3989 after 48 hrs by broth microdilution method; conditions: Lodderomyces parapsilosis, cgmcc 2.3989, 48 h
Procedure, shortened: (§4)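 Modified CLSI M27-A2 broth microdilution. Yeast were suspended in MOPS-buffered RPMI 1640 at a final (0.5−1) × 10^3 CFU/mL and mixed 1:1 with peptide serially diluted in 0.2% BSA. Plates were incubated 48 h at 28 °C and read at A492. MIC is the lowest concentration giving 95% inhibition. Run in triplicate with three biological replicates.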

Candida albicans [14] = experiment: Antifungal activity against Candida albicans cgmcc 2.2086 in presence of 25% human heat-inactivated serum by broth dilution method
Candida albicans [15] = experiment: Antifungal activity against Candida albicans cgmcc 2.2086 in presence of FeCl3 by broth dilution method
Candida tropicalis [16] = experiment: Antifungal activity against Candida tropicalis cgmcc 2.1975 after 48 hrs by broth microdilution method; conditions: cgmcc 2.1975, 48 h; procedure, shortened: as §4
Pichia kudriavzevii [17] = experiment: Antifungal activity against Candida krusei cgmcc 2.1857 after 48 hrs by broth microdilution method; conditions: cgmcc 2.1857, 48 h; procedure, shortened: as §4
Candida tropicalis [18] = experiment: Fungicidal activity against Candida tropicalis cgmcc 2.1975 after 96 hrs; conditions: cgmcc 2.1975, 96 h, read-out: MFC99.9; procedure, shortened: as §2
Candida albicans [19] = experiment: Antifungal activity against Candida albicans cgmcc 2.2086 after 48 hrs by broth microdilution method; conditions: cgmcc 2.2086, 48 h; procedure, shortened: as §3
Candida albicans [20] = experiment: Fungicidal activity against Candida albicans SP3902 after 96 hrs; conditions: SP3902, 96 h, read-out: MFC99.9; procedure, shortened: as §1
Pichia kudriavzevii [21] = experiment: Fungicidal activity against Candida krusei cgmcc 2.1857 after 96 hrs; conditions: cgmcc 2.1857, 96 h, read-out: MFC99.9; procedure, shortened: as §2
Candida albicans [22] = experiment: Antifungal activity against Candida albicans cgmcc 2.2086 in presence of KCl by broth dilution method
Candida albicans [23] = experiment: Antifungal activity against Candida albicans cgmcc 2.2086 in presence of ZnCl2 by broth dilution method
Candida albicans [24] = experiment: Antifungal activity against Candida albicans cgmcc 2.2086 in presence of 12.5% human heat-inactivated serum by broth dilution method
Candida albicans [25] = experiment: Fungicidal activity against fluconazole-resistant Candida albicans 56452 after 96 hrs; conditions: Candida albicans, 56452, 96 h; read-out: MFC99.9; procedure, shortened: as §1
Candida albicans [26] = experiment: Antifungal activity against Candida albicans 14936 after 48 hrs by broth microdilution method; conditions: Candida albicans, 14936, 48 h; procedure, shortened: as §3
Candida albicans [27] = experiment: Antifungal activity against Candida albicans 58288 after 48 hrs by broth microdilution method; conditions: Candida albicans, 58288, 48 h; procedure, shortened: as §3
Candida albicans [28] = experiment: Fungicidal activity against Candida albicans 14936 after 96 hrs; conditions: Candida albicans, 14936, 96 h; read-out: MFC99.9; procedure, shortened: as §1
Candida albicans [29] = experiment: Antifungal activity against Candida albicans cgmcc 2.2086 in presence of NH4Cl by broth dilution method
Candida albicans [30] = experiment: Antifungal activity against fluconazole-resistant Candida albicans 17546 after 48 hrs by broth microdilution method; conditions: Candida albicans, 17546, 48 h; procedure, shortened: as §3
Candida albicans [31] = experiment: Antifungal activity against Candida albicans isolated from alveolar fluid after 48 hrs by broth microdilution method; procedure, shortened: as §3
Candida albicans [32] = experiment: Fungicidal activity against Candida albicans cgmcc 2.2086 after 96 hrs; conditions: cgmcc 2.2086, 96 h, read-out: MFC99.9; procedure, shortened: as §1
Candida albicans [33] = experiment: Antifungal activity against fluconazole-resistant Candida albicans 56214 after 48 hrs by broth microdilution method; conditions: Candida albicans, 56214, 48 h; procedure, shortened: as §3
Candida albicans [34] = experiment: Antifungal activity against Candida albicans SP3876 after 48 hrs by broth microdilution method; conditions: SP3876, 48 h; procedure, shortened: as §3
Candida albicans [35] = experiment: Fungicidal activity against fluconazole-resistant Candida albicans 56214 after 96 hrs; conditions: Candida albicans, 56214, 96 h; read-out: MFC99.9; procedure, shortened: as §1
Candida albicans [36] = experiment: Fungicidal activity against Candida albicans SP3876 after 96 hrs; conditions: SP3876, 96 h, read-out: MFC99.9; procedure, shortened: as §1
Candida albicans [37] = experiment: Antifungal activity against Candida albicans SP3903 after 48 hrs by broth microdilution method; conditions: SP3903, 48 h; procedure, shortened: as §3
Candida albicans [38] = experiment: Antifungal activity against fluconazole-resistant Candida albicans 56452 after 48 hrs by broth microdilution method; conditions: Candida albicans, 56452, 48 h; procedure, shortened: as §3

Structure (SMILES) | MFC (Candida albicans [1]) | MFC (Candida albicans [2]) | MIC (Candida albicans [3]) | MIC (Candida albicans [4]) | MFC (Candida parapsilosis [5]) | MIC95 (Candida albicans [6]) | MFC (Candida albicans [7]) | MFC (Candida albicans [8]) | MIC95 (Candida albicans [9]) | MIC (Candida albicans [10]) | MIC (Candida albicans [11]) | MFC (Candida albicans [12]) | MIC95 (Candida parapsilosis [13]) | MIC (Candida albicans [14]) | MIC (Candida albicans [15]) | MIC95 (Candida tropicalis [16]) | MIC95 (Pichia kudriavzevii [17]) | MFC (Candida tropicalis [18]) | MIC95 (Candida albicans [19]) | MFC (Candida albicans [20]) | further results
CC(=O)N1CCN(c2ccc(OCC3COC(Cn4ccnc4)(c4ccc(Cl)cc4Cl)O3)cc2)CC1 (stereo unspecified) [KETOCONAZOLE] | 2 µM (≈ 1.06 µg/mL) | > 64 µM | 0.5 µM | 0.25 µM | 1 µM (≈ 0.531 µg/mL) | > 64 µM | 64 µM (≈ 34 µg/mL) | > 64 µM | > 64 µM | 0.25 µM | 0.5 µM | > 64 µM | 0.25 µM (≈ 0.133 µg/mL) | 0.25 µM | 0.25 µM | 0.25 µM (≈ 0.133 µg/mL) | 1 µM (≈ 0.531 µg/mL) | 1 µM (≈ 0.531 µg/mL) | 0.25 µM (≈ 0.133 µg/mL) | > 64 µM | MFC (Pichia kudriavzevii [21]): 1 µM (≈ 0.531 µg/mL); MIC (Candida albicans [22]): 0.25 µM; MIC (Candida albicans [23]): 0.25 µM; MIC (Candida albicans [24]): 0.25 µM; MFC (Candida albicans [25]): > 64 µM; MIC95 (Candida albicans [26]): > 64 µM; MIC95 (Candida albicans [27]): 1 µM (≈ 0.531 µg/mL); MFC (Candida albicans [28]): > 64 µM; MIC (Candida albicans [29]): 0.25 µM; MIC95 (Candida albicans [30]): 32 µM (≈ 17 µg/mL); MIC95 (Candida albicans [31]): 0.5 µM (≈ 0.266 µg/mL); MFC (Candida albicans [32]): 1 µM (≈ 0.531 µg/mL); MIC95 (Candida albicans [33]): 64 µM (≈ 34 µg/mL); MIC95 (Candida albicans [34]): > 64 µM; MFC (Candida albicans [35]): > 64 µM; MFC (Candida albicans [36]): > 64 µM; MIC95 (Candida albicans [37]): > 64 µM; MIC95 (Candida albicans [38]): 64 µM (≈ 34 µg/mL)
C[C@@H]1[C@H](O)[C@@H](C)/C=C/C=C/C=C/C=C/C=C/C=C/C=C/[C@H](O[C@@H]2O[C@H](C)[C@@H](O)[C@H](N)[C@@H]2O)C[C@@H]2O[C@](O)(C[C@@H](O)C[C@@H](O)[C@H](O)CC[C@@H](O)C[C@@H](O)CC(=O)O[C@H]1C)C[C@H](O)[C@H]2C(=O)O [AMPHOTERICIN B] | 2 µM (≈ 1.85 µg/mL) | 1 µM (≈ 0.924 µg/mL) | 1 µM | 1 µM | 2 µM (≈ 1.85 µg/mL) | 0.25 µM (≈ 0.231 µg/mL) | 1 µM (≈ 0.924 µg/mL) | 1 µM (≈ 0.924 µg/mL) | 0.25 µM (≈ 0.231 µg/mL) | 1 µM | 2 µM | 2 µM (≈ 1.85 µg/mL) | 2 µM (≈ 1.85 µg/mL) | 1 µM | 1 µM | 1 µM (≈ 0.924 µg/mL) | 1 µM (≈ 0.924 µg/mL) | 2 µM (≈ 1.85 µg/mL) | 1 µM (≈ 0.924 µg/mL) | 1 µM (≈ 0.924 µg/mL) | MFC (Pichia kudriavzevii [21]): 1 µM (≈ 0.924 µg/mL); MIC (Candida albicans [22]): 1 µM; MIC (Candida albicans [23]): 1 µM; MIC (Candida albicans [24]): 1 µM; MFC (Candida albicans [25]): 2 µM (≈ 1.85 µg/mL); MIC95 (Candida albicans [26]): 0.25 µM (≈ 0.231 µg/mL); MIC95 (Candida albicans [27]): 0.5 µM (≈ 0.462 µg/mL); MFC (Candida albicans [28]): 0.5 µM (≈ 0.462 µg/mL); MIC (Candida albicans [29]): 1 µM; MIC95 (Candida albicans [30]): 0.25 µM (≈ 0.231 µg/mL); MIC95 (Candida albicans [31]): 1 µM (≈ 0.924 µg/mL); MFC (Candida albicans [32]): 1 µM (≈ 0.924 µg/mL); MIC95 (Candida albicans [33]): 1 µM (≈ 0.924 µg/mL); MIC95 (Candida albicans [34]): 0.25 µM (≈ 0.231 µg/mL); MFC (Candida albicans [35]): 2 µM (≈ 1.85 µg/mL); MFC (Candida albicans [36]): 0.5 µM (≈ 0.462 µg/mL); MIC95 (Candida albicans [37]): 0.125 µM (≈ 0.116 µg/mL); MIC95 (Candida albicans [38]): 1 µM (≈ 0.924 µg/mL)
